# Where two headings read alike, the source gives them in different places.
# Columns and labels:
# [1] = Ocular tissue levels after i.p. dosing in mice; format: in vivo, C57BL/6 mice; conditions: C57BL/6, mouse, ip, 5 mg/kg
# In short: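 C57BL/6 mice (15–20 g) got 5 mg/kg test compound i.p. twice daily for 4 days, then a single dose on Day 5. Eyes were taken 5 hr later, dissected into retina and sclera/choroid eye cups, and pooled (N=2–4). Tissue was homogenized in RIPA, extracted with acetonitrile containing internal standards and quantified by LC/MS/MS against standards made in naive tissue.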
# [2] = Oral and intravenous administration, systemic exposure; format: in vivo; conditions: data not shown; for Oral bioavailability: oral administration
# [3] = molecular target: FGFR2 (Homo sapiens, UniProt P21802); experiment: Kinase inhibition assay; format: biochemical
# In short: (§1)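 Kinase activity was measured by commercial services. IC50 is the mean of 3 independent experiments.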
# [4] = molecular target: Hck (Homo sapiens, UniProt P08631); experiment: Kinase inhibition assay; format: biochemical
# In short: as §1
# [5] = Pharmacokinetics after topical dosing in mice; format: in vivo, C57BL/6 mice; conditions: for Plasma concentration (below level of detection): mouse, topical 1% TG100801, all time points, analyte = labelled compound
# [6] = tested on: laser-induced choroidal neovascularization (CNV); experiment: Mouse model of laser-induced CNV; format: in vivo, C57BL/6 mice; conditions: 14 days
# [7] = molecular target: VEGFR1 (Homo sapiens, UniProt P17948); experiment: Kinase inhibition assay; format: biochemical
# In short: as §1
# [8] = molecular target: Yes (Homo sapiens, UniProt P07947); experiment: Kinase inhibition assay; format: biochemical
# In short: as §1
# [9] = molecular target: Fyn (Homo sapiens, UniProt P06241); experiment: Kinase inhibition assay; format: biochemical
# In short: as §1
# [10] = molecular target: VEGFR2 (Homo sapiens, UniProt P35968); experiment: Kinase inhibition assay; format: biochemical
# In short: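 Kinase inhibition was run by commercial services, with the test compound supplied as a DMSO stock. IC50 is the mean from 3 independent experiments.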
# [11] = molecular target: Lck (Homo sapiens, UniProt P06239); experiment: Kinase inhibition assay; format: biochemical
# [12] = tested on: human retinal microvascular EC; experiment: Endothelial cell proliferation assay; format: cell-based; conditions: 48 hr; 10% FBS, 50 ng/mL rhVEGF; mean ± SEM, N= 3
# In short: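 Human retinal microvascular EC were grown 48 hr with test compound (2 nM–5 µM) or DMSO vehicle in medium containing 10% FBS, 50 µg/mL heparin and 50 ng/mL rhVEGF. Cell number was read by XTT assay.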
# [13] = molecular target: Lyn (Homo sapiens, UniProt P07948); experiment: Kinase inhibition assay; format: biochemical
# In short: as §1
# [14] = molecular target: Src (Homo sapiens, UniProt P12931); experiment: Kinase inhibition assay; format: biochemical
# [15] = Body weight and tolerability in the mouse CNV study; format: in vivo; conditions: 14 days
# [16] = molecular target: PDGFRβ (Homo sapiens, UniProt P09619); experiment: Kinase inhibition assay; format: biochemical
# In short: as §1
# [17] = molecular target: FGFR1 (Homo sapiens, UniProt P11362); experiment: Kinase inhibition assay; format: biochemical
# In short: as §1
# [18] = molecular target: Fgr (Homo sapiens, UniProt P09769); experiment: Kinase inhibition assay; format: biochemical
# In short: as §1
# [19] = tested on: VEGF-induced phosphorylation of extracellular signal-regulated kinase (ERK); experiment: Western blot of VEGF-induced signaling in microvascular EC; format: cell-based, human; conditions: 1 µM for 1 hr, then rhVEGF 50 ng/ml 10 min
# In short: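 Endothelial cells were held overnight in serum- and growth factor-free medium before test compound exposure. After 10 min rhVEGF, cells were lysed and blotted for phosphorylated Erk1/2, with total STAT3 as loading control. Comparison groups were no-VEGF and VEGF-only cultures.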
# [20] = Ocular distribution of 14C-TG100801; format: in vivo, Dutch-Belted rabbit; conditions: rabbit, 30 min after single 40 µL topical 1% TG100801 containing 14C-TG100801, left eye; liquid scintillation counter
# In short: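 A single male Dutch-Belted rabbit (2.1 kg) received 25 µCi of 14C label in the dose. The label sits on a position kept after prodrug conversion, so counts cover prodrug plus active drug. About 30 mL blood was taken 30 min post-instillation. Blood and plasma were counted directly by liquid scintillation.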
# [21] = Ocular safety assessment in rabbits; format: in vivo, Dutch Belted rabbits; conditions: rabbit, 1% topical four times per day for 28 days
# In short: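 Dutch Belted rabbits (1.7–2.2 kg) had baseline gross and slit lamp exams. Each eye then received 40 µL of 1% test prodrug or vehicle topically four times daily for 28 days. Gross exams were done daily and slit lamp exams weekly. On Day 29, final exams and ERGs were done, then eyes were taken for histopathology.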
# [22] = tested on: retinal edema after retinal vein thrombosis; format: in vivo, Long Evans rats
# In short: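 Long Evans rats (250–275 g) got i.v. Rose Bengal (20 mg/kg), then laser thrombosis of one vein in the right eye. Both eyes received 10 µL test prodrug (0.3–1%) or vehicle, 5 doses over 3 days. Edema Index = (right AUC − left AUC)/left AUC. Scoring was blinded, n=9–11.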
# [23] = tested on: retinal edema after retinal vein thrombosis; experiment: Rat model of retinal vein occlusion, retinal thickness by OCT; format: in vivo, Long Evans rats; conditions: topical 1% TG100801
# In short: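 The same Rose Bengal/laser vein-occlusion protocol and 5-dose topical schedule were used, with 1% test prodrug or vehicle; naive eyes served as comparators. Under ketamine/xylazine, vertical OCT scans covered 5 mm from the optic disc edge. Thickness was calculated at 6 evenly spaced points, and retinal area was derived. Assessment was blinded, n=17–21.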
# [24] = tested on: kinase; experiment: Anti-kinase activity of the prodrug; format: biochemical; conditions: data not shown
# [25] = tested on: retinal and choroidal neovascularization; conditions: topical administration to the eye; ref Takahashi et al., 2003; cited from earlier work
# [26] = tested on: subfoveal choroidal neovascularization (CNV) due to AMD; conditions: intraocular injections every 6 weeks; ref Gragoudas et al., 2004; cited from earlier work
# Src, sequence (P12931 whole entry, species assumed): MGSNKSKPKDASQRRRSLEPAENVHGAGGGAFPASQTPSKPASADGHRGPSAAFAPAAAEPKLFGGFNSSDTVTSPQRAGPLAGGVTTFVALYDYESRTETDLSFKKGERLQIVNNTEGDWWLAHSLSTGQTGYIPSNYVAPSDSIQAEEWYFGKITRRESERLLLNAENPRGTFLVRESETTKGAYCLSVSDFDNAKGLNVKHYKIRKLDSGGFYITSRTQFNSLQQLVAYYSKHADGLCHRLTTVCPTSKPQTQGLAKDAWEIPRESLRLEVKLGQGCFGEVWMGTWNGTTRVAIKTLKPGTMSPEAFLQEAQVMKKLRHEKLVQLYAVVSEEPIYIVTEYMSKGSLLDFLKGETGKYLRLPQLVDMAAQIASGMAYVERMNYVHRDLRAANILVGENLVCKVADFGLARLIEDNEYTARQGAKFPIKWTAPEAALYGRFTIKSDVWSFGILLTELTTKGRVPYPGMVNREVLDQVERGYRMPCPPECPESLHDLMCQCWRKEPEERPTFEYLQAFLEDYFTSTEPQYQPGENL
# Lyn, sequence (P07948 whole entry, species assumed): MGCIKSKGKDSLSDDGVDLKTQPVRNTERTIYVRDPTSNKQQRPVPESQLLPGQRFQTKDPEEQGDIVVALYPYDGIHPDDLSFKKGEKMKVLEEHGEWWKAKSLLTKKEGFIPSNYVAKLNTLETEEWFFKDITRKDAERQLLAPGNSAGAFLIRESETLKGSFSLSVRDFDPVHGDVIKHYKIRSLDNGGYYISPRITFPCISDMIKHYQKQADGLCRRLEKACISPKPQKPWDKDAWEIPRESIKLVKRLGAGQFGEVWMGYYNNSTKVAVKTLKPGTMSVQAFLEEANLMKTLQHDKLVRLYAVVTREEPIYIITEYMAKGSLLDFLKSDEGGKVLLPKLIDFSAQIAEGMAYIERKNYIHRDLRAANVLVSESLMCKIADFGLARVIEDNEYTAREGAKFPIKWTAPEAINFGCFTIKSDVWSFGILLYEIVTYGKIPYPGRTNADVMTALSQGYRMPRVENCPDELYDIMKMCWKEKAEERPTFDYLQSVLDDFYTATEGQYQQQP
# VEGFR1, sequence (P17948 27-1338, species assumed): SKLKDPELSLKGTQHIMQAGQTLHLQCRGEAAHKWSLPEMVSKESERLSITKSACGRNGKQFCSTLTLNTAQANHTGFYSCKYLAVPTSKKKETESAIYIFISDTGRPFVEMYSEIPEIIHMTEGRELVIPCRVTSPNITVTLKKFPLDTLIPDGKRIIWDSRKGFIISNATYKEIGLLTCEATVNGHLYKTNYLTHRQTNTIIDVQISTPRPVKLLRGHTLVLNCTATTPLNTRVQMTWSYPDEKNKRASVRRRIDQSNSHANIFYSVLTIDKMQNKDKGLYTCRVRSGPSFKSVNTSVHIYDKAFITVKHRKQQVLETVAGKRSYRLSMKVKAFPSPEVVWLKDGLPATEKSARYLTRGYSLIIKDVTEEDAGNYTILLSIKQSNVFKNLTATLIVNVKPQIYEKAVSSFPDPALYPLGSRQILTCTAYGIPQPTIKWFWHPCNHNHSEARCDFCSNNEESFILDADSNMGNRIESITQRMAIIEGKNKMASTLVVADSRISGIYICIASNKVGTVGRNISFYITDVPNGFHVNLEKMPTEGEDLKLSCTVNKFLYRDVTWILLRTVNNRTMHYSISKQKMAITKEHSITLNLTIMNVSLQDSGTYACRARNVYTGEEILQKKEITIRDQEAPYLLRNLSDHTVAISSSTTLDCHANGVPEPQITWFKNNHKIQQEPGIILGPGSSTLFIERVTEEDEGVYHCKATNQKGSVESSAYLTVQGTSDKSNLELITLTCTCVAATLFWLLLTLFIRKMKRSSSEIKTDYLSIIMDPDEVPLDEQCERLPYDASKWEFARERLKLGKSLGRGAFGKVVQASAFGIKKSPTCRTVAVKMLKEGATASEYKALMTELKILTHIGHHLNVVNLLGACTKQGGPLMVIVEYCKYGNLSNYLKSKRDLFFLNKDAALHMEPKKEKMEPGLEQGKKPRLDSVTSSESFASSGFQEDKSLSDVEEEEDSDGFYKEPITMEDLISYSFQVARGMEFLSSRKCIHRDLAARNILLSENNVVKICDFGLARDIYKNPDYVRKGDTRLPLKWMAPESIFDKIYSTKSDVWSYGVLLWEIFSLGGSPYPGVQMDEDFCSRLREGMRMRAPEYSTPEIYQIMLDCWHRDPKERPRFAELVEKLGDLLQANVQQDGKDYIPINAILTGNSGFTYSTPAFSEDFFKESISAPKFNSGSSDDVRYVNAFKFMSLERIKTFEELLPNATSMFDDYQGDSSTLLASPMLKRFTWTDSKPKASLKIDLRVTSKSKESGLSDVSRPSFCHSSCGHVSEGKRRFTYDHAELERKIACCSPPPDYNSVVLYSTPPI
# VEGFR2, sequence (P35968 20-1356, species assumed): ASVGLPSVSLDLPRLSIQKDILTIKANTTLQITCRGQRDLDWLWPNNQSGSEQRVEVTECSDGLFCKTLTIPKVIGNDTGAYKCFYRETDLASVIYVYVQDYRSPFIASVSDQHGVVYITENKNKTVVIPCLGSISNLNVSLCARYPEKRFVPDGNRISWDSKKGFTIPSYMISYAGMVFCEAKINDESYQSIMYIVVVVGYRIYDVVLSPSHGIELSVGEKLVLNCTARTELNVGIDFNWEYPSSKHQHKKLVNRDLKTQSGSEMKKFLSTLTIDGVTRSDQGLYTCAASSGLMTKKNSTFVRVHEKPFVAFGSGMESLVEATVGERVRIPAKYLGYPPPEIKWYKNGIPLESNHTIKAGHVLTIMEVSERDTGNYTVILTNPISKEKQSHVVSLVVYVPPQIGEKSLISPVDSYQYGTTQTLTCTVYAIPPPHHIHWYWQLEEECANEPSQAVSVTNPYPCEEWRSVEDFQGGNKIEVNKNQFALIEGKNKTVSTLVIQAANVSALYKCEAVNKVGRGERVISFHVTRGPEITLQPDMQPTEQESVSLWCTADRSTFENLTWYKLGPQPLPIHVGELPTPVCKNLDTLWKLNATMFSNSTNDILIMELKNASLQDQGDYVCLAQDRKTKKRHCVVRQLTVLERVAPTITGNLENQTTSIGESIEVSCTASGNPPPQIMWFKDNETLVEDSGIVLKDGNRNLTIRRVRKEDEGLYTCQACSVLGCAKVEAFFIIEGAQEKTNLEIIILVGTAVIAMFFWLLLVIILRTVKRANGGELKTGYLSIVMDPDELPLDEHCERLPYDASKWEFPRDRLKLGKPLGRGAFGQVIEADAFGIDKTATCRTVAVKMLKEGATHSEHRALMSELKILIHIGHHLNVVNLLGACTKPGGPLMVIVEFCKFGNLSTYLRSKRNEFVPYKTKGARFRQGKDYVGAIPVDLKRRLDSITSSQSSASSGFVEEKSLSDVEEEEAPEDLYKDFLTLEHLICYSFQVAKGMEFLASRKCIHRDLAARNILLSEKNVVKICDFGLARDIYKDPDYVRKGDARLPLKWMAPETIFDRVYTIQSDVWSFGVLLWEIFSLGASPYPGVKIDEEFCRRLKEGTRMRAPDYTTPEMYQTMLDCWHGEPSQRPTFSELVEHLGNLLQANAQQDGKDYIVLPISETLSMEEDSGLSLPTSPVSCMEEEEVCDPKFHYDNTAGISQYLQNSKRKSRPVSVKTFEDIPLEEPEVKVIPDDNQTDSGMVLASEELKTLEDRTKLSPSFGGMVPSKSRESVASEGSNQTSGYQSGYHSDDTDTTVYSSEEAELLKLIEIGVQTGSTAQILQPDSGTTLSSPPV
# FGFR2, sequence (P21802 22-821, species assumed): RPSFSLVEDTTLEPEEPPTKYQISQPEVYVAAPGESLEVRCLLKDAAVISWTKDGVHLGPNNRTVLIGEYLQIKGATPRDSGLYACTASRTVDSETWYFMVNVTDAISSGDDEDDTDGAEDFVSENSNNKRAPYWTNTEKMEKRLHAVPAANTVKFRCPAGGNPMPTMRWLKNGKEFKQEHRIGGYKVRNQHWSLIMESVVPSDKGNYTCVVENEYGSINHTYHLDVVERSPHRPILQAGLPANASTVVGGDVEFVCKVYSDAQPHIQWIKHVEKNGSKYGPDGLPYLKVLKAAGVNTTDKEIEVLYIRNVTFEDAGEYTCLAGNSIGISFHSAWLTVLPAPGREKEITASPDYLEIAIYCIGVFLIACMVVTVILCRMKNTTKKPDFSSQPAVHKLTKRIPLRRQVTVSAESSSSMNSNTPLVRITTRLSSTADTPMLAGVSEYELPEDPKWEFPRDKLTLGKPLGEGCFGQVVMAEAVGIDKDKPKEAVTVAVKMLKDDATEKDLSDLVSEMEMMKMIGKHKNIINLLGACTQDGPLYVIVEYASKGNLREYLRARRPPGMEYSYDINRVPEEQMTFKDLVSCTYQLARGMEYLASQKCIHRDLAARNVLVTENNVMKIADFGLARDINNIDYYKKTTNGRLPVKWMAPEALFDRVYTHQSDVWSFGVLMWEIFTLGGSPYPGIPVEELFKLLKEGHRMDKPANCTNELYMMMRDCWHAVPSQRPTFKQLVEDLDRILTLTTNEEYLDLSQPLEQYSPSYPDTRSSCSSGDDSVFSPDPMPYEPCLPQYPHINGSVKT
# Yes, sequence (P07947 whole entry, species assumed): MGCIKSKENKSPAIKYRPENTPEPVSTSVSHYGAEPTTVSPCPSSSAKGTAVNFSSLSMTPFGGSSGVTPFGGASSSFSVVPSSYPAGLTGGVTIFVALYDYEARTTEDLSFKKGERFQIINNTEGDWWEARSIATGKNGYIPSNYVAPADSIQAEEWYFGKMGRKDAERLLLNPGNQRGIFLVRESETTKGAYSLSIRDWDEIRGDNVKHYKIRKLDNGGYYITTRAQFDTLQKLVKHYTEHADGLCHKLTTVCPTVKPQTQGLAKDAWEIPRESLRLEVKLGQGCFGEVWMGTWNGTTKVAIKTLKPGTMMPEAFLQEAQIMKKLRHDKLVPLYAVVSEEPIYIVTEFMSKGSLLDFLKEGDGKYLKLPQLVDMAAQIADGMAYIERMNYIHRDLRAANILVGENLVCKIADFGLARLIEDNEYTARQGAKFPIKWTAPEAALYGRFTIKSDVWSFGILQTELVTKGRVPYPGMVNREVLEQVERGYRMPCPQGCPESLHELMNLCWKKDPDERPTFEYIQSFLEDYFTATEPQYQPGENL
compound,measurement,setting,value
"Cc1cc(-c2cc(O)ccc2Cl)cc2nnc(Nc3ccc(OCCN4CCCC4)cc3)nc12 [TG100572, 4-chloro-3-(5-methyl-3-{[4-(2-pyrrolidin-1-ylethoxy)phenyl]amino}-1,2,4-benzotriazin-7-yl)phenol]",concentration at 5 h,[1]; choroid/sclera,9000 nM
same,concentration at 5 h,[1]; retina,818 nM
same,Clearance after intravenous administration,[2],rapidly cleared
same,Oral bioavailability,[2],oral administration does not result in detectable levels in the circulation
same,IC50,[3],16 nM
same,IC50,[4],6 nM
same,AUC(0-t),"[5]; C57BL/6, mouse, posterior eyecup (sclera/choroid/retina), topical or ocular, 1 %",6.8 µM·h
same,Tmax,"[5]; C57BL/6, mouse, sclera/choroid, topical or ocular, 1 %",1 h
same,Plasma concentration (below level of detection),[5],< 2 nM
same,Reduction of CNV area compared to vehicle,"[6]; TG100572 5 mg/kg i.p. daily, P< 0.001",40%
same,IC50,[7],2 nM
same,IC50,[8],0.2 nM
same,IC50,[9],0.5 nM
same,IC50,[10],7 nM
same,IC50,[11],0.1 nM
same,"ED50, inhibition of vascular endothelial cell proliferation",[12],610 ± 71 nM
same,IC50,[13],0.4 nM
same,IC50,[14],1 nM
same,Body weight loss over the study,"[15]; TG100572 5 mg/kg i.p. daily, vehicle gained 1%, P= 0.006",11%
same,IC50,[16],13 nM
same,IC50,[17],2 nM
same,IC50,[18],5 nM
same,VEGF-induced phosphorylation of ERK,[19],blocked VEGF-induced phosphorylation of extracellular signal-regulated kinase (ERK)
"Cc1cc(-c2cc(OC(=O)c3ccccc3)ccc2Cl)cc2nnc(Nc3ccc(OCCN4CCCC4)cc3)nc12 [TG100801, 4-chloro-3-(5-methyl-3-{[4-(2-pyrrolidin-1-ylethoxy)phenyl]amino}-1,2,4-benzotriazin-7-yl)phenyl benzoate]",Radioactivity in plasma samples,[20],absence of detectable radioactivity
same,Clearance after intravenous administration,[2],rapidly cleared
same,Oral bioavailability,[2],oral administration does not result in detectable levels in the circulation
same,Daily gross exams and weekly slit lamp exams,[21],did not detect ocular changes beyond baseline responses
same,Electroretinograms (ERG) pre- and post-study,[21],no meaningful changes
same,Ocular histopathology at study end,[21],normal ocular histology
same,"Ocular tolerability, overall judgement",[21],well-tolerated
same,Body weight during the study,[21]; data not shown,did not lose weight
same,Plasma concentration (below level of detection),[5],< 2 nM
same,Reduction of CNV area relative to vehicle,"[6]; topical 1% TG100801 twice a day, P= 0.036",58%
same,"Reduction in edema (Edema Index, fluorescein leakage) vs vehicle","[22]; topical 0.3% TG100801, 5 applications over 3 days, P= 0.002",47%
same,"Reduction in edema (Edema Index, fluorescein leakage) vs vehicle","[22]; topical 1% TG100801, 5 applications over 3 days, P = 0.039",32%
same,Average retinal area in the region encompassed by the OCT scans,"[23]; thrombosed eyes, naive 203 ± 2, vehicle 327 ± 23",257 ± 13 µm^2
same,Reduction of retinal thickness vs vehicle at points along 5 mm OCT scans,"[23]; 5 out of 6 points, P< 0.05",15–26%
same,Reduction of average retinal area vs vehicle-treated group,[23]; P= 0.013,21%
same,Ocular tolerability by slit lamp examination,"[15]; mouse, topical 0.6% and 1% twice a day","well tolerated with no signs of irritation, inflammation, or other ocular toxicity"
same,Anti-kinase activity,[24],does not display meaningful anti-kinase activity
NC(=O)Cc1cccc(C(=O)c2ccccc2)c1N [nepafenac],Effect on retinal and choroidal neovascularization,[25],inhibits retinal and choroidal neovascularization
pegaptanib,Severe vision loss over 1 year,[26],reduction in severe vision loss

# — publication PMC3032767 (Journal of cellular physiology, 2008)
